Molecules are shown by their SMILES.

Data set [1] addresses Human immunodeficiency virus type 1 reverse transcriptase (Human immunodeficiency virus 1, UniProt Q72547).
The test system of data set [2] is Human immunodeficiency virus 1. As to the kind of experiment: Concentration required to inhibit P24 production by 90% against U-90,152 of HIV-1 MF (P236L). It is filed as functional.
The subject of data set [3] is Human immunodeficiency virus 1. As to the kind of experiment: Concentration required to inhibit P24 production by 90% against L-697661 of HIV-1 IIIB (Y181C). Type of data set: functional.
In data set [4] the target is Human immunodeficiency virus type 1 reverse transcriptase (Human immunodeficiency virus 1, UniProt Q72547, Y181C).
The target in data set [5] is Human immunodeficiency virus type 1 reverse transcriptase (Human immunodeficiency virus 1, UniProt Q72547, P236L).
The nature of data set [6]: Bioavailability (dose 15 mg/kg i.v. and 30 mg/kg p.o.). It is filed as ADME, organism-based. To be noted: rat, in vivo, po. In a few lines:
(§1)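 Male Sprague-Dawley rats, fasted, dosed iv and po in a crossover design with a 1 week washout between treatments (N = 3). Compound was given as a solution in propylene glycol/water (80/20, v/v) acidified with a molar excess of methanesulfonic acid. Values are the iv clearance and the absolute oral bioavailability.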

In data set [7] the test system is Human immunodeficiency virus 1. Nature of the data set: Concentration required to inhibit P24 production by 90% against U-90,152 of HIV-1 IIIB (L100I, M230L). Type of data set: functional.
The nature of data set [8]: Clearance at an iv dose of 15 mg/Kg and po dose of 30 mg/Kg. It is filed as ADME, organism-based. The settings on record: rat, in vivo. In a few lines:
as §1

Usually IC50 stands for the midpoint of a concentration-inhibition curve. Usually IC90 stands for the concentration at which the effect reaches the 90% level. A low value points to an effect from little substance. As to `CCCNc1cccnc1N(CC)C1CCN(C(=O)c2cc3cc(NS(C)(=O)=O)ccc3[nH]2)CC1`, the IC50 was 130 nM in data set [1], 450 nM in data set [4] and 280 nM in data set [5]. Besides, the IC90 in data set [2] is 400 nM; in data set [3], 140 nM.
In general, bioavailability refers to dose-corrected exposure relative to a reference, in per cent. Higher therefore signals good availability. Regarding `CCNc1cccnc1N(CC)C1CCN(C(=O)c2cc3cc(NS(C)(=O)=O)ccc3[nH]2)CC1`, the bioavailability in data set [6] worked out at 2.8%. Further, the IC90 in data set [7] came to 80 nM; in data set [2], 310 nM; in data set [3], 180 nM. Further, the values for the 50% inhibitory concentration (IC50) in data set [1], in data set [4] and in data set [5] were 460 nM, 880 nM and 540 nM, respectively. The molecule further came in with a clearance in data set [8] of 66.6 mL/min/kg.
`CCN(c1ncccc1NC(C)(C)C)C1CCN(C(=O)c2cc3cc(NC(=O)N4CCN(C)CC4)ccc3[nH]2)CC1` yielded a bioavailability in data set [6] of 35.1%. In addition, the IC90 turned out to be 160 nM in data set [7], 160 nM in data set [2] and 50 nM in data set [3]. The half-inhibitory concentration (IC50) in data set [1] came out at 220 nM; in data set [4] it was 610 nM; in data set [5], 370 nM. In addition, the clearance in data set [8] was determined as 61 mL/min/kg.
Regarding `CCCN(c1ncccc1NC(C)C)C1CCN(C(=O)c2cc3cc(NS(C)(=O)=O)ccc3[nH]2)CC1`, the 50% inhibitory concentration (IC50) is 240 nM in data set [1], 610 nM in data set [4] and 240 nM in data set [5]. The IC90 in data set [2] amounted to 220 nM; in data set [3] it was 60 nM.
For the molecule `CCN(c1ncccc1NC(C)(C)C)C1CCN(C(=O)c2cc3cc(NS(=O)(=O)N4CCN(C)CC4)ccc3[nH]2)CC1`, in data set [6], the bioavailability was determined as 32%. Besides, the 90% effect concentration (IC90) in data set [7] was 140 nM; in data set [2] it was 340 nM; in data set [3], < 30 nM. Besides, the half-inhibitory concentration (IC50) in data set [1] came out at 790 nM; in data set [4], 1830 nM; in data set [5] it was 1250 nM. In data set [8], the clearance is 73.7 mL/min/kg.
Regarding `CCC(C)(C)Nc1cccnc1N(C)C1CCN(C(=O)c2cc3cc(NS(C)(=O)=O)ccc3[nH]2)CC1`, the concentration for half-maximal inhibition (IC50) was determined as 350 nM in data set [1], 530 nM in data set [4] and 3330 nM in data set [5].
Regarding `CCc1cc(NCc2nc3c(Cl)ccc(Cl)c3o2)c(O)nc1C` [L-697661], the 90% effect concentration (IC90) in data set [7] was 4000 nM; in data set [2], 430 nM; in data set [3], > 10000 nM. Also, the results for the IC50 in data set [1], in data set [4] and in data set [5] were 800 nM, > 60000 nM and 110 nM, respectively.
In data set [6], `CCN(c1nc(F)ccc1NC(C)(C)C)C1CCN(C(=O)c2cc3cc(NS(C)(=O)=O)ccc3[nH]2)CC1` gave a bioavailability of 17.1%. For the same molecule, the concentration for an effect of 90% (IC90) in data set [7] was 120 nM; in data set [2], 220 nM; in data set [3], < 30 nM. The half-maximal inhibitory concentration (IC50) in data set [1] is 730 nM; in data set [4] it was 1060 nM; in data set [5], 1050 nM. This molecule also returned a clearance in data set [8] of 27 mL/min/kg.
Regarding `CCNc1cccnc1N(CC)C1CCN(C(=O)c2cc3cc(NS(=O)(=O)N4CCN(C)CC4)ccc3[nH]2)CC1`, the values for the half-maximal inhibitory concentration (IC50) in data set [1], in data set [4] and in data set [5] were 240 nM, 1110 nM and 440 nM, respectively.
In the same order, the values of `CCCN(c1ncccc1NC(C)C)C1CCN(C(=O)c2cc3cc(NC(=O)N4CCN(C)CC4)ccc3[nH]2)CC1` are 190 nM, 860 nM and 400 nM.
As for `CC(C)Nc1ccc(Cl)nc1N(C)C1CCN(C(=O)c2cc3cc(NS(C)(=O)=O)ccc3[nH]2)CC1`, the values for the IC50 in data set [1], in data set [4] and in data set [5] were 360 nM, 2130 nM and 1700 nM, respectively.
`CC(C)Nc1cccnc1N(C1CC1)C1CCN(C(=O)c2cc3ccccc3[nH]2)CC1`: the half-inhibitory concentration (IC50) in data set [1] was determined as 700 nM; in data set [4], 2310 nM; in data set [5], 590 nM.
As for `CCNc1cccnc1N(CC)C1CCN(C(=O)c2cc3cc(NS(=O)(=O)C(C)C)ccc3[nH]2)CC1`, the figures for the IC50 in data set [1], in data set [4] and in data set [5] were 450 nM, 660 nM and 330 nM, respectively.
`CC(C)Nc1cccnc1N(C)C1CCN(C(=O)c2cc3ccc(CO)cc3[nH]2)CC1`: the results for the IC50 in data set [1], in data set [4] and in data set [5] were 170 nM, 490 nM and 370 nM, respectively.
As for `CCCN(c1ncccc1NC(C)(C)C)C1CCN(C(=O)c2cc3cc(NS(C)(=O)=O)ccc3[nH]2)CC1`, the IC90 was 110 nM in data set [7], 320 nM in data set [2] and 30 nM in data set [3]. In addition, the IC50 in data set [1] stood at 480 nM; in data set [4], 2480 nM; in data set [5] it was 1450 nM.
In the case of `CN(c1ncccc1NC1CC1)C1CCN(C(=O)c2cc3cc(NS(C)(=O)=O)ccc3[nH]2)CC1`, the IC50 in data set [1] is 90 nM; in data set [4] it was 280 nM; in data set [5] it was 210 nM. The IC90 is > 10000 nM in data set [2] and 4400 nM in data set [3].
`CCN(c1nc(F)ccc1NC(C)C)C1CCN(C(=O)c2cc3cc(NS(C)(=O)=O)ccc3[nH]2)CC1`: the IC90 worked out at 110 nM in data set [7], 300 nM in data set [2] and 140 nM in data set [3]. Moreover, the IC50 in data set [1] was 460 nM; in data set [4], 880 nM; in data set [5], 540 nM.
As for `CCN(c1ncccc1NC(C)C)C1CCN(C(=O)c2cc3cc(NS(C)(=O)=O)ccc3[nH]2)CC1`, the IC50 was found to be 250 nM in data set [1], 400 nM in data set [4] and 200 nM in data set [5].
`CCNc1cccnc1N(CC)C1CCN(C(=O)c2cc3cc(NS(=O)(=O)CC)ccc3[nH]2)CC1`: the IC50 in data set [1] is 400 nM; in data set [4] it was 480 nM; in data set [5] it was 260 nM.
In turn, `CCN(c1ncccc1NC(C)C)C1CCN(C(=O)c2cc3cc(NS(=O)(=O)N4CCN(C)CC4)ccc3[nH]2)CC1` returned a bioavailability in data set [6] of 8%. Also, the concentration for half-maximal inhibition (IC50) in data set [1] was found to be 380 nM; in data set [4] it was 770 nM; in data set [5], 570 nM. The IC90 in data set [2] came out at 300 nM; in data set [3], 170 nM. Further, the clearance in data set [8] is 89 mL/min/kg.
In the case of `CN(c1nc(F)ccc1NC(C)(C)C)C1CCN(C(=O)c2cc3cc(NS(C)(=O)=O)ccc3[nH]2)CC1`, the concentration for an effect of 90% (IC90) in data set [7] was 1600 nM; in data set [2], 2600 nM; in data set [3] it was 440 nM. Also, the concentration for half-maximal inhibition (IC50) amounted to 530 nM in data set [1], 720 nM in data set [4] and 1900 nM in data set [5].
Take `CC(C)Nc1cccnc1N(C)C1CCN(C(=O)c2cc3ccc(OCCOCCOCCO)cc3[nH]2)CC1`: the values for the IC50 in data set [1], in data set [4] and in data set [5] were 300 nM, 770 nM and 410 nM, respectively.
For the molecule `CCNc1cccnc1N(CC)C1CCN(C(=O)c2cc3cc(NC(=O)N4CCN(C)CC4)ccc3[nH]2)CC1`, the IC50 in data set [1] stood at 140 nM; in data set [4], 1230 nM; in data set [5], 240 nM.
The matching figures for `CCCN(c1ncccc1NCC)C1CCN(C(=O)c2cc3cc(NS(C)(=O)=O)ccc3[nH]2)CC1`: 150 nM, 950 nM and 520 nM.
For `CN(c1ncccc1NC1(C)CC1)C1CCN(C(=O)c2cc3cc(NS(C)(=O)=O)ccc3[nH]2)CC1`, the results for the IC50 in data set [1], in data set [4] and in data set [5] were 160 nM, 370 nM and 1450 nM, respectively. Besides, the 90% effect concentration (IC90) was > 300 nM in data set [2] and 2300 nM in data set [3].
On to `CCNc1cccnc1N(C(C)C)C1CCN(C(=O)c2cc3cc(NS(C)(=O)=O)ccc3[nH]2)CC1`, for which the IC50 was 380 nM in data set [1], 3600 nM in data set [4] and 2600 nM in data set [5].
In the same order, the values of `CN(c1ncccc1NCC1CC1)C1CCN(C(=O)c2cc3cc(NS(C)(=O)=O)ccc3[nH]2)CC1` are 520 nM, 2910 nM and 14600 nM.

These data come from ChEMBL document CHEMBL1129647, “Targeting delavirdine/atevirdine resistant HIV-1: identification of (alkylamino)piperidine-containing bis(heteroaryl)piperazines as broad spectrum HIV-1 reverse transcriptase inhibitors” (J Med Chem, 1996).
